Assay results as given in ChEMBL document CHEMBL1909513, “A double prodrug system for colon targeting of benzenesulfonamide COX-2 inhibitors” (Bioorg Med Chem Lett, 2011).
One block for each molecule: values may come before it.

Tests used:
[1] = Dissociation constant, pKa of the compound; format: physicochemical
[2] = Secretory transport of the compound through transepithelial human Caco2 model; format: ADME, cell-based; settings: Caco-2
[3] = Chemical stability of the compound in borate buffered saline assessed as half life of cyclization at pH 7.4; format: physicochemical
Summary of the method: (§1)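 Lactamization of the amino intermediate in borate-buffered saline, pH range 5–8, 37 °C, ionic strength 0.12 (figure legend gives I = 0.05). Parent loss and formation of parent drug and dihydroquinolone followed by HPLC, validated at 1.1–16.6 µM. Apparent first-order rate constants fitted by nonlinear regression, three determinations per pH; half-lives derived from these constants.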

[4] = Chemical stability of the compound in borate buffered saline assessed as half life of cyclization at pH 7; format: physicochemical; summary of the method: as §1
[5] = Chemical stability of the compound in borate buffered saline assessed as half life of cyclization at pH 6.4; format: physicochemical; summary of the method: as §1
[6] = Chemical stability of the compound in borate buffered saline assessed as half life of cyclization at pH 6.28; format: physicochemical; summary of the method: as §1
[7] = Chemical stability of the compound in borate buffered saline assessed as half life of cyclization at pH 6.2; format: physicochemical; summary of the method: as §1
[8] = Chemical stability of the compound in borate buffered saline assessed as half life of cyclization at pH 6.11; format: physicochemical; summary of the method: as §1
[9] = Chemical stability of the compound in borate buffered saline assessed as half life of cyclization at pH 6; format: physicochemical; summary of the method: as §1
[10] = Chemical stability of the compound in borate buffered saline assessed as half life of cyclization at pH 5.52; format: physicochemical; summary of the method: as §1

pKa [1]: 4.9
Structure (SMILES): CCC(=O)NS(=O)(=O)c1ccc(-c2c(-c3ccccc3)noc2C)cc1 [PARECOXIB]

Papp B→A [2]: 12.4 ×10⁻⁶ cm/s
Structure (SMILES): Cc1ccc(-c2cc(C(F)(F)F)nn2-c2ccc(S(N)(=O)=O)cc2)cc1 [CELECOXIB]

half-life [3]: 632 min | half-life [4]: 130 min | half-life [5]: 60.3 min | half-life [6]: 41.2 min | half-life [7]: 29.5 min | half-life [8]: 15.2 min | half-life [9]: 10.9 min | half-life [10]: 10.2 min
Structure (SMILES): Cc1ccc(-c2cc(C(F)(F)F)nn2-c2ccc(S(=O)(=O)NC(=O)CCc3ccccc3N)cc2)cc1
